Experimental data reported in ChEMBL document CHEMBL4428042, “Discovery and Characterization of a Class of Pyrazole Inhibitors of Bacterial Undecaprenyl Pyrophosphate Synthase” (J Med Chem, 2016).
In brackets after ≈: the same amount, converted by molar mass. Activity calls are given as the source filed them. No cut-off for these calls is given here.

Tests used:
Escherichia coli = experiment: Antibacterial activity against Escherichia coli 120 deficient in AcrAB incubated for 18 to 24 hrs by broth microdilution method; type: functional
Haemophilus influenzae [1] = experiment: Antibacterial activity against Haemophilus influenzae H128 deficient in AcrA incubated for 18 to 24 hrs by broth microdilution method; type: functional
Klebsiella pneumoniae = experiment: Antibacterial activity against Klebsiella pneumoniae 1161486a deficient in tolC incubated for 18 to 24 hrs by broth microdilution method; type: functional
Staphylococcus aureus [2] = experiment: Antibacterial activity against Staphylococcus aureus WCUH29 incubated for 18 to 24 hrs by broth microdilution method; type: functional
Pseudomonas aeruginosa = experiment: Antibacterial activity against Pseudomonas aeruginosa PAO322 deficient in MexA/B/C/D/E/F incubated for 18 to 24 hrs by broth microdilution method; type: functional
Staphylococcus aureus [3] = experiment: Antibacterial activity against Staphylococcus aureus OXFORD incubated for 18 to 24 hrs by broth microdilution method; type: functional
Streptococcus pneumoniae [4] = experiment: Antibacterial activity against Streptococcus pneumoniae 1629 incubated for 18 to 24 hrs by broth microdilution method; type: functional
Acinetobacter baumannii = experiment: Antibacterial activity against Acinetobacter baumannii ACM1010 incubated for 18 to 24 hrs by broth microdilution method; type: functional
Streptococcus pneumoniae [5] = experiment: Antibacterial activity against Streptococcus pneumoniae Ery2 incubated for 18 to 24 hrs by broth microdilution method; type: functional
Moraxella catarrhalis = experiment: Antibacterial activity against Moraxella catarrhalis 1502 incubated for 18 to 24 hrs by broth microdilution method; type: functional
Haemophilus influenzae [6] = experiment: Antibacterial activity against Haemophilus influenzae H128 incubated for 18 to 24 hrs by broth microdilution method; type: functional
Streptococcus pyogenes = experiment: Antibacterial activity against Streptococcus pyogenes 1307006P incubated for 18 to 24 hrs by broth microdilution method; type: functional
Staphylococcus aureus [7] = experiment: Binding affinity to N-terminal FLAG-tagged and C-terminal SBP-tagged Staphylococcus aureus recombinant UppS expressed in Escherichia coli by affinity selection based ELT screen assay
Staphylococcus aureus [8] = experiment: Antibacterial activity against Staphylococcus aureus RN4220 expressing wild type UppS incubated for 18 to 24 hrs by broth microdilution method; type: functional
Staphylococcus aureus [9] = experiment: Antibacterial activity against Staphylococcus aureus RN4220 transfected with pYH4-UppS in presence of anhydrotetracycline incubated for 18 to 24 hrs by broth microdilution method; type: functional
Procedure, shortened: (§1)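 S. aureus strain carrying an inducible uppS over-expression plasmid, with anhydrotetracycline inducer at 0.1 µg/mL. MIC was compared with the un-induced system and with a plasmid vector control strain.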

Staphylococcus aureus [10] = experiment: Antibacterial activity against Staphylococcus aureus RN4220 expressing UppS F103L mutant incubated for 18 to 24 hrs by broth microdilution method; type: functional
Procedure, shortened: (§2)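 S. aureus resistant mutants were isolated from the wild-type laboratory strain in the presence of the pyrazole UppS inhibitor and then tested for MIC.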

[11] = target: T1, Ditrans,polycis-undecaprenyl-diphosphate synthase ((2E,6E)-farnesyl-diphosphate specific) (Klebsiella pneumoniae, UniProt A0A080SPQ8); experiment: Inhibition of hexa-histidine tagged Klebsiella pneumoniae UppS expressed in Escherichia coli assessed as reduction in IPP condensation to growing prenyl chain by measuring pyrophosphate production
T1 sequence (A0A080SPQ8 whole entry): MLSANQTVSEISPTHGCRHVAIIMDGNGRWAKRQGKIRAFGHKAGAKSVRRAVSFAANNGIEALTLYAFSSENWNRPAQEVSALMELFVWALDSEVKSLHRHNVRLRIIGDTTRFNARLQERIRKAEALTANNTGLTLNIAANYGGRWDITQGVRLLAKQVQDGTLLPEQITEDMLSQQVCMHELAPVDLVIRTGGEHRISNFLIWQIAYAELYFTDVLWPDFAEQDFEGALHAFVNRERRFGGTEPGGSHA

[12] = Inhibition of N-terminal FLAG-tagged and C-terminal SBP-tagged Staphylococcus aureus recombination UppS assessed as reduction in IPP condensation to growing prenyl chain by measuring pyrophosphate production incubated for 30 mins
Staphylococcus aureus [13] = experiment: Binding affinity to N-terminal FLAG-tagged and C-terminal SBP-tagged Staphylococcus aureus recombination UppS assessed change in melting temperature at 10 uM by SYPRO Orange based assay
Staphylococcus aureus [14] = experiment: Antibacterial activity against Staphylococcus aureus RN4220 transfected with pYH4 in presence of anhydrotetracycline incubated for 18 to 24 hrs by broth microdilution method; type: functional
Staphylococcus aureus [15] = experiment: Antibacterial activity against Staphylococcus aureus RN4220 expressing UppS F148L mutant incubated for 18 to 24 hrs by broth microdilution method; type: functional; procedure, shortened: as §2
Staphylococcus aureus [16] = experiment: Antibacterial activity against Staphylococcus aureus RN4220 transfected with pYH4-UppS in absence of anhydrotetracycline incubated for 18 to 24 hrs by broth microdilution method; type: functional
Staphylococcus aureus [17] = experiment: Antibacterial activity against Staphylococcus aureus RN4220 transfected with pYH4 in absence of anhydrotetracycline incubated for 18 to 24 hrs by broth microdilution method; type: functional
[18] = target: T2, Ditrans,polycis-undecaprenyl-diphosphate synthase ((2E,6E)-farnesyl-diphosphate specific) (Pseudomonas aeruginosa (strain ATCC 15692 / DSM 22644 / CIP 104116 / JCM14847 / LMG 12228 / 1C / PRS 101 / PAO1), UniProt Q9HXY2); experiment: Inhibition of hexa-histidine tagged Pseudomonas aeruginosa UppS expressed in Escherichia coli assessed as reduction in IPP condensation to growing prenyl chain by measuring pyrophosphate production incubated for 30 mins
T2 sequence (Q9HXY2 whole entry): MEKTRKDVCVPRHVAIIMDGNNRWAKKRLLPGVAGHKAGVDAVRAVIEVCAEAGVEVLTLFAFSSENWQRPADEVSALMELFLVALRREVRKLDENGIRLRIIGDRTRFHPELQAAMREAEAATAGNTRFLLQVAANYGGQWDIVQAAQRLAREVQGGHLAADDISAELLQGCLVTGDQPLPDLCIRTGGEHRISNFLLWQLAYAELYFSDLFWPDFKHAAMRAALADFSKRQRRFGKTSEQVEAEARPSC

Staphylococcus aureus [19] = experiment: Resistance index, ratio of MIC for antibacterial activity against Staphylococcus aureus RN4220 transfected with pYH4-UppS in presence of anhydrotetracycline to MIC for antibacterial activity against Staphylococcus aureus RN4220 transfected with pYH4-UppS in absence of anhydrotetracycline; type: functional; procedure, shortened: as §1
[20] = Cytotoxicity against mouse L5178Y TK+/- suspension cells incubated for 72 hrs by Cell-titer-Glo reagent based assay; details: read-out: TC50
[21] = target: T3, Ditrans,polycis-undecaprenyl-diphosphate synthase ((2E,6E)-farnesyl-diphosphate specific) (Acinetobacter baumannii, UniProt V5VCK8); experiment: Inhibition of hexa-histidine tagged Acinetobacter baumannii UppS expressed in Escherichia coli assessed as reduction in IPP condensation to growing prenyl chain by measuring pyrophosphate production
T3 sequence (V5VCK8 whole entry): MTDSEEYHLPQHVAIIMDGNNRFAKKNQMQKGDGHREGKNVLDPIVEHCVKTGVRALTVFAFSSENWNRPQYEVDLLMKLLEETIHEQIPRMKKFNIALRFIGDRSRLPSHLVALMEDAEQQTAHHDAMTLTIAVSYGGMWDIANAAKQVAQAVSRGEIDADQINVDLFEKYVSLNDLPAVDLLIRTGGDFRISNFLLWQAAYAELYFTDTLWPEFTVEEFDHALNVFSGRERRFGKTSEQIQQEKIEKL

| Structure (SMILES) | MIC (Escherichia coli) | MIC (Haemophilus influenzae [1]) | MIC (Klebsiella pneumoniae) | MIC (Staphylococcus aureus [2]) | MIC (Pseudomonas aeruginosa) | MIC (Staphylococcus aureus [3]) | MIC (Streptococcus pneumoniae [4]) | MIC (Acinetobacter baumannii) | MIC (Streptococcus pneumoniae [5]) | MIC (Moraxella catarrhalis) | MIC (Haemophilus influenzae [6]) | MIC (Streptococcus pyogenes) | Activity (Staphylococcus aureus [7]) | MIC (Staphylococcus aureus [9]) | IC50 [11] | IC50 [12] | ΔTm (Staphylococcus aureus [13]) | MIC (Staphylococcus aureus [14]) | MIC (Staphylococcus aureus [16]) | MIC (Staphylococcus aureus [17]) | also measured |
| --- | --- | --- | --- | --- | --- | --- | --- | --- | --- | --- | --- | --- | --- | --- | --- | --- | --- | --- | --- | --- | --- |
| C[C@@H](O)[C@H]1C(=O)N2C(C(=O)O)=C(S[C@@H]3CN[C@H](C(=O)N(C)C)C3)[C@H](C)[C@H]12 [MEROPENEM] | 0.03 µg/mL (≈ 0.0782 µM) | 0.125 µg/mL (≈ 0.326 µM) | 0.03 µg/mL (≈ 0.0782 µM) | 2 µg/mL (≈ 5.22 µM) | 0.5 µg/mL (≈ 1.3 µM) | 0.125 µg/mL (≈ 0.326 µM) | 0.016 µg/mL (≈ 0.0417 µM) | 0.5 µg/mL (≈ 1.3 µM) | 0.016 µg/mL (≈ 0.0417 µM) | ≤ 0.008 µg/mL | 0.125 µg/mL (≈ 0.326 µM) | ≤ 0.008 µg/mL |  |  |  |  |  |  |  |  |  |
| O=C(O)c1cn(C2CC2)c2cc(N3CCNCC3)c(F)cc2c1=O [CIPROFLOXACIN] | ≤ 0.008 µg/mL | ≤ 0.008 µg/mL | ≤ 0.008 µg/mL | 0.5 µg/mL (≈ 1.51 µM) | ≤ 0.008 µg/mL |  | 0.25 µg/mL (≈ 0.754 µM) | > 8 µg/mL | 2 µg/mL (≈ 6.04 µM) | 0.03 µg/mL (≈ 0.0905 µM) | ≤ 0.008 µg/mL | 0.5 µg/mL (≈ 1.51 µM) |  |  |  |  |  |  |  |  |  |
| CC(C)Oc1ccc(CN(CCC(N)=O)C(=O)c2cnn(Cc3ccccc3)c2-c2ccc3sccc3c2)cc1 | > 128 µg/mL | 8 to 16 µg/mL (≈ 14.5 to 28.9 µM) | > 128 µg/mL | 4 to 8 µg/mL (≈ 7.24 to 14.5 µM) | > 128 µg/mL | 8 µg/mL (≈ 14.5 µM) | 32 to 64 µg/mL (≈ 57.9 to 116 µM) | > 128 µg/mL | 32 to 64 µg/mL (≈ 57.9 to 116 µM) | 8 to 16 µg/mL (≈ 14.5 to 28.9 µM) | > 128 µg/mL | 64 µg/mL (≈ 116 µM) | Active | 64 µg/mL | > 100 µM | 0.19 µM | 8 °C | 8 µg/mL | 32 µg/mL (≈ 57.9 µM) | 8 µg/mL (≈ 14.5 µM) | MIC (Staphylococcus aureus [8]): 8 µg/mL (≈ 14.5 µM); MIC (Staphylococcus aureus [10]): 64 µg/mL (≈ 116 µM); MIC (Staphylococcus aureus [15]): 64 µg/mL (≈ 116 µM); IC50 [18]: > 100 µM; Ratio (Staphylococcus aureus [19]): 2; CC50 at 72 h [20]: 25 µM; IC50 [21]: > 100 µM |
| Cc1ccc(-c2c(C(=O)N(CCC(N)=O)Cc3ccc(OC(C)C)cc3)cnn2Cc2ccccc2)cc1 | > 128 µg/mL | 32 µg/mL (≈ 62.7 µM) | > 128 µg/mL | 32 to 64 µg/mL (≈ 62.7 to 125 µM) | > 128 µg/mL | 32 to 64 µg/mL (≈ 62.7 to 125 µM) | 128 µg/mL (≈ 251 µM) | > 128 µg/mL | 128 µg/mL (≈ 251 µM) | 32 µg/mL (≈ 62.7 µM) | > 128 µg/mL | 128 µg/mL (≈ 251 µM) | Active | > 128 µg/mL | > 100 µM | 0.97 µM | 11 °C | 32 µg/mL | 128 µg/mL (≈ 251 µM) | 64 µg/mL (≈ 125 µM) | IC50 [18]: > 100 µM; CC50 at 72 h [20]: 100 µM; IC50 [21]: > 100 µM |
